What was measured:
[1] = Cytotoxicity against human DU145 cells after 48 hrs by SRB assay; format: functional; details: DU-145, 48 h
Method in brief: (§1)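 NCI-60 five-dose screen: compounds dissolved in DMSO/H2O, tested at five 10-fold dilutions (10^-4 to 10^-8 M) for 48 h. Growth measured by sulforhodamine B optical density at time zero and after 48 h drug or vehicle exposure. Percentage growth calculated relative to control. GI50 is the molar concentration giving 50% reduction in net cell growth versus day-0 cell numbers.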

MCF7 = assay: Cytotoxicity against human MCF7 cells after 48 hrs by SRB assay; format: functional; details: MCF7, 48 h; method in brief: as §1
MDA-MB-231 = assay: Cytotoxicity against human MDA-MB-231 cells after 48 hrs by SRB assay; format: functional; details: MDA-MB-231, 48 h; method in brief: as §1
[2] = Cytotoxicity against human Hs 578T cells after 48 hrs by SRB assay; format: functional; method in brief: as §1
[3] = Cytotoxicity against human BT549 cells after 48 hrs by SRB assay; format: functional; details: BT-549, 48 h; method in brief: as §1
MDA-MB-468 = assay: Cytotoxicity against human MDA-MB-468 cells after 48 hrs by SRB assay; format: functional; details: MDA-MB-468, 48 h; method in brief: as §1
[4] = Cytotoxicity against human Hs578T cells assessed as reduction of cell viability after 48 hrs by calcein-AM-based fluorescence analysis; format: functional; details: Hs-578T
Method in brief: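 Cells seeded at 3,000 per well in DMEM with 10% FBS and left overnight at 37 °C. A range of compound concentrations or vehicle was then added for 48 h. Cells were washed with DPBS pH 7.4 and loaded with 2 μM calcein-AM for 30 min at 25 °C. Fluorescence read at ex 490/em 520 nm; viability is given relative to untreated control (100%). Mean ± s.d.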

Tubulin = Tubulin (Sus scrofa, UniProt P02554+P02550); assay: Inhibition of porcine brain tubulin polymerization by spectrophotometric analysis
Method in brief: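 Tubulin at 4 mg/mL in cold 80 mM PIPES pH 6.9 with 2 mM MgCl2, 0.5 mM EGTA, GTP and 10% glycerol. Compound (added as 10x stock in 50% DMSO) or DMSO was preincubated 2 min at 37 °C in a prewarmed plate. Cold tubulin was then added, and polymerization at 37 °C was followed by A340 over time. Dose-response, mean ± s.d., n=3.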

CCRF-CEM = assay: Cytotoxicity against human CCRF-CEM cells after 48 hrs by SRB assay; format: functional; method in brief: as §1
[5] = Cytotoxicity against human HL-60(TB) cells after 48 hrs by SRB assay; format: functional; details: HL-60, 48 h; method in brief: as §1
K562 = assay: Cytotoxicity against human K562 cells after 48 hrs by SRB assay; format: functional; details: K562, 48 h; method in brief: as §1
[6] = Cytotoxicity against human MOLT4 cells after 48 hrs by SRB assay; format: functional; details: MOLT-4, 48 h; method in brief: as §1
[7] = Cytotoxicity against human RPMI8226 cells after 48 hrs by SRB assay; format: functional; details: RPMI-8226, 48 h; method in brief: as §1
SR = assay: Cytotoxicity against human SR cells after 48 hrs by SRB assay; format: functional; method in brief: as §1
A549 = assay: Cytotoxicity against human A549 cells after 48 hrs by SRB assay; format: functional; details: A549, 48 h; method in brief: as §1
[8] = Cytotoxicity against human HOP62 cells after 48 hrs by SRB assay; format: functional; details: HOP-62, 48 h
Method in brief: (§2)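 NCI-60 five-dose screen: compounds in DMSO/H2O tested at 10^-4 to 10^-8 M (10-fold steps) for 48 h. Cell mass read by sulforhodamine B optical density at time zero and after exposure to compound or vehicle. GI50 is the concentration giving 50% reduction in net cell growth relative to day-0 cell numbers.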

[9] = Cytotoxicity against human HOP92 cells after 48 hrs by SRB assay; format: functional; details: HOP-92, 48 h; method in brief: as §1
NCI-H23 = assay: Cytotoxicity against human NCI-H23 cells after 48 hrs by SRB assay; format: functional; details: NCI-H23, 48 h; method in brief: as §1
NCI-H460 = assay: Cytotoxicity against human NCI-H460 cells after 48 hrs by SRB assay; format: functional; details: NCI-H460, 48 h; method in brief: as §1
NCI-H522 = assay: Cytotoxicity against human NCI-H522 cells after 48 hrs by SRB assay; format: functional; details: NCI-H522, 48 h; method in brief: as §1
[10] = Cytotoxicity against human COLO205 cells after 48 hrs by SRB assay; format: functional; details: COLO 205, 48 h; method in brief: as §1
[11] = Cytotoxicity against human HCC2998 cells after 48 hrs by SRB assay; format: functional; details: HCC 2998, 48 h; method in brief: as §1
[12] = Cytotoxicity against human HCT116 cells after 48 hrs by SRB assay; format: functional; details: HCT-116, 48 h; method in brief: as §1
[13] = Cytotoxicity against human HCT15 cells after 48 hrs by SRB assay; format: functional; details: HCT-15, 48 h; method in brief: as §1
HT-29 = assay: Cytotoxicity against human HT-29 cells after 48 hrs by SRB assay; format: functional; details: HT-29, 48 h; method in brief: as §1
KM12 = assay: Cytotoxicity against human KM12 cells after 48 hrs by SRB assay; format: functional; details: KM12, 48 h; method in brief: as §1
[14] = Cytotoxicity against human SW620 cells after 48 hrs by SRB assay; format: functional; details: SW-620, 48 h; method in brief: as §1
[15] = Cytotoxicity against human SF268 cells after 48 hrs by SRB assay; format: functional; details: SF-268, 48 h; method in brief: as §1
[16] = Cytotoxicity against human SF295 cells after 48 hrs by SRB assay; format: functional; details: SF-295, 48 h; method in brief: as §1
[17] = Cytotoxicity against human SF539 cells after 48 hrs by SRB assay; format: functional; details: SF-539, 48 h; method in brief: as §1
[18] = Cytotoxicity against human SNB19 cells after 48 hrs by SRB assay; format: functional; details: SNB-19, 48 h; method in brief: as §1
[19] = Cytotoxicity against human SNB75 cells after 48 hrs by SRB assay; format: functional; details: SNB-75, 48 h; method in brief: as §1
U-251 = assay: Cytotoxicity against human U251 cells after 48 hrs by SRB assay; format: functional; details: U-251, 48 h
Method in brief: (§3)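 NCI-60 five-dose screen. Compounds dissolved in DMSO/H2O and tested at five 10-fold dilutions (10^-4 to 10^-8 M) for 48 h. Growth read by sulforhodamine B optical density at time zero and after 48 h of exposure to compound or vehicle. Percent growth calculated against control. GI50 is the molar concentration giving 50% reduction in net cell growth relative to cell number on day 0.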

[20] = Cytotoxicity against human LOXIMVI cells after 48 hrs by SRB assay; format: functional; details: LOX IMVI; method in brief: as §1
M14 = assay: Cytotoxicity against human M14 cells after 48 hrs by SRB assay; format: functional; details: M14, 48 h; method in brief: as §1
MDA-MB-435 = assay: Cytotoxicity against human MDA-MB-435 cells after 48 hrs by SRB assay; format: functional; details: MDA-MB-435, 48 h; method in brief: as §1
SK-MEL-2 = assay: Cytotoxicity against human SK-MEL-2 cells after 48 hrs by SRB assay; format: functional; details: SK-MEL-2, 48 h; method in brief: as §1
SK-MEL-28 = assay: Cytotoxicity against human SK-MEL-28 cells after 48 hrs by SRB assay; format: functional; details: SK-MEL-28, 48 h; method in brief: as §1
SK-MEL-5 = assay: Cytotoxicity against human SK-MEL-5 cells after 48 hrs by SRB assay; format: functional; details: SK-MEL-5, 48 h; method in brief: as §1
[21] = Cytotoxicity against human UACC257 cells after 48 hrs by SRB assay; format: functional; details: UACC-257, 48 h; method in brief: as §3
[22] = Cytotoxicity against human UACC62 cells after 48 hrs by SRB assay; format: functional; details: UACC-62, 48 h; method in brief: as §3
[23] = Cytotoxicity against human IGROV1 cells after 48 hrs by SRB assay; format: functional; details: IGROV-1, 48 h; method in brief: as §2
[24] = Cytotoxicity against human OVCAR3 cells after 48 hrs by SRB assay; format: functional; details: OVCAR-3, 48 h; method in brief: as §1
[25] = Cytotoxicity against human OVCAR4 cells after 48 hrs by SRB assay; format: functional; details: OVCAR-4, 48 h; method in brief: as §1
[26] = Cytotoxicity against human OVCAR5 cells after 48 hrs by SRB assay; format: functional; details: OVCAR-5, 48 h; method in brief: as §1
[27] = Cytotoxicity against human OVCAR8 cells after 48 hrs by SRB assay; format: functional; details: OVCAR-8, 48 h; method in brief: as §1
[28] = Cytotoxicity against human NCI-ADR-RES cells after 48 hrs by SRB assay; format: functional; method in brief: as §1
[29] = Cytotoxicity against human SKOV3 cells after 48 hrs by SRB assay; format: functional; details: SK-OV-3, 48 h; method in brief: as §1
786-0 = assay: Cytotoxicity against human 786-0 cells after 48 hrs by SRB assay; format: functional; details: 786-0, 48 h; method in brief: as §1
A498 = assay: Cytotoxicity against human A498 cells after 48 hrs by SRB assay; format: functional; details: A498, 48 h; method in brief: as §1
ACHN = assay: Cytotoxicity against human ACHN cells after 48 hrs by SRB assay; format: functional; method in brief: as §1
[30] = Cytotoxicity against human Caki1 cells after 48 hrs by SRB assay; format: functional; details: CAKI-1, 48 h; method in brief: as §1
SN12C = assay: Cytotoxicity against human SN12C cells after 48 hrs by SRB assay; format: functional; method in brief: as §1
[31] = Cytotoxicity against human UO31 cells after 48 hrs by SRB assay; format: functional; details: UO-31, 48 h; method in brief: as §3
[32] = Cytotoxicity against human PC3 cells after 48 hrs by SRB assay; format: functional; details: PC-3, 48 h; method in brief: as §1

COc1cc(-c2n[nH]nc2-c2cc3ccccc3s2)cc(OC)c1OC
< 10 nM: GI50 [1] | GI50 (MCF7) | GI50 [2] | GI50 [3] | GI50 (MDA-MB-468) | GI50 [5] | GI50 (K562) | GI50 [7] | GI50 (SR) | GI50 [9] | GI50 (NCI-H23) | GI50 (NCI-H460) | GI50 (NCI-H522) | GI50 [10] | GI50 [12] | GI50 [13] | GI50 [14] | GI50 [15] | GI50 [16] | GI50 [17] | GI50 [18] | GI50 [19] | GI50 (U-251) | GI50 [20] | GI50 (M14) | GI50 (MDA-MB-435) | GI50 (SK-MEL-2) | GI50 (SK-MEL-28) | GI50 (SK-MEL-5) | GI50 [21] | GI50 [22] | GI50 [23] | GI50 [24] | GI50 [27] | GI50 [28] | GI50 [29] | GI50 (786-0) | GI50 (A498) | GI50 (ACHN) | GI50 [30] | GI50 [31]
23 nM: GI50 (A549)
20 nM: GI50 (HT-29)
42 nM: GI50 [6] | GI50 [25] | GI50 [26]
48 nM: GI50 (SN12C)
1700 nM: IC50 (Tubulin)
34 nM: GI50 [32]
15 nM: GI50 [8]
14 nM: GI50 (MDA-MB-231)
28 nM: GI50 (CCRF-CEM)
22 nM: GI50 (KM12)
10 nM: GI50 [4]
36 nM: GI50 [11]

COc1cc(-c2n[nH]nc2-c2cc3ccccc3o2)cc(OC)c1OC
20 nM: GI50 [4]

Source: ChEMBL document CHEMBL3751743, “Synthesis and anti-cancer screening of novel heterocyclic-(2H)-1,2,3-triazoles as potential anti-cancer agents” (Medchemcomm, 2015)
